Columns and labels:
[1] = Safety and tolerability, tablet single ascending dose study; format: in vivo, human
[2] = Phase I single ascending dose study of ALZ-801 loose-filled capsule; format: in vivo, human; conditions: both, human, plasma, oral, 100 mg, Plasma tramiprosate t ½, mean ± SD
Outline: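 Single fasted oral loose-filled capsules; 172 mg in 36 healthy subjects over 50 y (parallel, randomized 1:1:1), 300 mg in 15 subjects over 50 y. Plasma sampled over 48 h into K3 EDTA on ice, spun 2000g 10 min 4 °C, stored at or below −20 °C. LC-MS assay; non-compartmental analysis; Tmax as median (range).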

[3] = biological target: T1, organic anion transporter (OAT) 1 (Homo sapiens, UniProt Q4U2R8); test: Effect on renal transporters; format: in vitro ADME; conditions: concentrations up to 100 mM; data on file
T1 sequence (Q4U2R8 1-563): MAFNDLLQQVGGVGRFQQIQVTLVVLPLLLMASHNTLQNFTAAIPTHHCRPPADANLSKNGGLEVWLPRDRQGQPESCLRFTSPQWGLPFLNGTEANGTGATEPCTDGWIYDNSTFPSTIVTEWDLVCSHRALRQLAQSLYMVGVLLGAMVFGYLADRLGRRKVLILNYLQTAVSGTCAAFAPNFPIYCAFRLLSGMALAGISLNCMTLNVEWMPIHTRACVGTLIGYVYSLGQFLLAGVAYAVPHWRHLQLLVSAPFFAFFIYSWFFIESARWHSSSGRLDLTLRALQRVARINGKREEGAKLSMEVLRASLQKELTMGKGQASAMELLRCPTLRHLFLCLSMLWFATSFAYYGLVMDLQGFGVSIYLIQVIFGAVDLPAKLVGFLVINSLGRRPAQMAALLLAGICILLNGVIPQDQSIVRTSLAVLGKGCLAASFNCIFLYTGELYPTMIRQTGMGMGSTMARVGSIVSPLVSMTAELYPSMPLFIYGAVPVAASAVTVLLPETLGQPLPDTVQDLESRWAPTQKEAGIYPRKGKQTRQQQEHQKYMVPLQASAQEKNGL

[4] = tested on: brain amyloid plaque load; conditions: chronic oral treatment, TgCRND8 mice; cited from earlier work
[5] = Regimen A: 171 mg tablet, fasted, n = 10
[6] = Regimen B: 205 mg tablet, fasted, n = 11
[7] = Regimen C: 205 mg tablet, fed, n = 12

CC(C)[C@H](N)C(=O)NCCCS(=O)(=O)O [ALZ-801, 3-(L-valyl) amino-1-propanesulfonic acid]
0.5 to 1 h: onset of nausea ([1]; following fasted dosing)
3: Subjects reporting AEs ([1]; Regimen D: 342 mg (2 × 171 mg tablets), fed, n = 12) | Gastrointestinal disorders ([1]; Regimen D: 342 mg, fed, n = 12) | Nausea ([1]; Regimen D: 342 mg, fed, n = 12)
1: Vomiting [1, 5] | Vomiting [1, 6]
4: Gastrointestinal disorders [1, 5] | Nausea [1, 5] | Subjects reporting AEs [1, 5] | Gastrointestinal disorders [1, 6] | Nausea [1, 6] | Subjects reporting AEs [1, 6]
0: Chills [1, 5] | Flatulence [1, 5] | Flushing [1, 5] | General disorders and administration site conditions [1, 5] | Headache [1, 5] | Nervous system disorders [1, 5] | Somnolence [1, 5] | Vascular disorders [1, 5] | Chills [1, 6] | Flatulence [1, 6] | Flushing [1, 6] | General disorders and administration site conditions [1, 6] | Headache [1, 6] | Nervous system disorders [1, 6] | Somnolence [1, 6] | Vascular disorders [1, 6] | Chills [1, 7] | Flatulence [1, 7] | Flushing [1, 7] | Gastrointestinal disorders [1, 7] | General disorders and administration site conditions [1, 7] | Headache [1, 7] | Nausea [1, 7] | Nervous system disorders [1, 7] | Somnolence [1, 7] | Subjects reporting AEs [1, 7] | Vascular disorders [1, 7] | Vomiting [1, 7] | Chills ([1]; Regimen D: 342 mg, fed, n = 12) | Flatulence ([1]; Regimen D: 342 mg, fed, n = 12) | Flushing ([1]; Regimen D: 342 mg, fed, n = 12) | General disorders and administration site conditions ([1]; Regimen D: 342 mg, fed, n = 12) | Headache ([1]; Regimen D: 342 mg, fed, n = 12) | Nervous system disorders ([1]; Regimen D: 342 mg, fed, n = 12) | Somnolence ([1]; Regimen D: 342 mg, fed, n = 12) | Vascular disorders ([1]; Regimen D: 342 mg, fed, n = 12) | Vomiting ([1]; Regimen D: 342 mg, fed, n = 12)
1.5 to 2.5 h: onset of nausea ([1]; following fed dosing)
well tolerated: tolerability ([1]; tablet SAD study (Study 3))

NCCCS(=O)(=O)O [tramiprosate, 3-amino-1-propanesulfonic acid]
5.9 ± 5.22 h: half-life ([2]; after tramiprosate LF capsule 100 mg)
~ 30%: reduction in brain amyloid plaque load [4]
4.99 ± 2.66 h: half-life ([2]; after tramiprosate MR tablet 100 mg)
no effect: effect on renal transporter [3]

— paper PMC5814546 (Clinical Pharmacokinetics, 2017)
